According to ChEMBL document CHEMBL4414562, “Discovery of the First in Vivo Active Inhibitors of the Soluble Epoxide Hydrolase Phosphatase Domain” (J Med Chem, 2019):
Calls of active or inactive are those of the source. No cut-off for these calls is given here.

Columns and labels:
[1] = molecular target: T1, Bifunctional epoxide hydrolase 2 (Homo sapiens, UniProt P34913); assay: Inhibition of hydrolase activity of full length human soluble epoxide hydrolase pre-incubated for 30 mins before PHOME substrate addition by fluorescence based assay
T1 sequence (P34913 whole entry): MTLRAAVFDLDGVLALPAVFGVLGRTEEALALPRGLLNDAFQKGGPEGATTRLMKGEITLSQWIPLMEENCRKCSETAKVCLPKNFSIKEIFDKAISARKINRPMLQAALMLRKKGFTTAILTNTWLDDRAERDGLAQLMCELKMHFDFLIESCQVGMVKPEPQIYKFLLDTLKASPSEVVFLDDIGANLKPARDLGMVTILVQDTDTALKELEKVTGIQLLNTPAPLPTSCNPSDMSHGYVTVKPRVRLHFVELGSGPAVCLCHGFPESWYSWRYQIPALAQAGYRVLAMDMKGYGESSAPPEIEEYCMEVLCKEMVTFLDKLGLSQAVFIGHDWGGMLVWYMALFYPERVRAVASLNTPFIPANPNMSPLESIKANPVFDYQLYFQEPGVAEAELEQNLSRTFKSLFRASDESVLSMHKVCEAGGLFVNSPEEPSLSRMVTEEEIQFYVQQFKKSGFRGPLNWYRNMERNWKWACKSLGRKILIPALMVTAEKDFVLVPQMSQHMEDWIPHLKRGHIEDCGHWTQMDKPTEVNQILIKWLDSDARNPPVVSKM
Method in brief: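 Hydrolase assay with 0.1 μM full-length enzyme in Bis-Tris pH 7 containing 0.1 mg/mL BSA and 0.01% Triton X-100. Reaction started with PHOME (50 μM final). Triplicates.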

[2] = molecular target: T2, Prostaglandin G/H synthase 2 (Homo sapiens, UniProt P35354); assay: Inhibition of COX2 in LPS-stimulated human monocytes assessed as reduction in PGE2 production by LC-tandem MIS analysis; assay type: cell-based
T2 sequence (P35354 whole entry): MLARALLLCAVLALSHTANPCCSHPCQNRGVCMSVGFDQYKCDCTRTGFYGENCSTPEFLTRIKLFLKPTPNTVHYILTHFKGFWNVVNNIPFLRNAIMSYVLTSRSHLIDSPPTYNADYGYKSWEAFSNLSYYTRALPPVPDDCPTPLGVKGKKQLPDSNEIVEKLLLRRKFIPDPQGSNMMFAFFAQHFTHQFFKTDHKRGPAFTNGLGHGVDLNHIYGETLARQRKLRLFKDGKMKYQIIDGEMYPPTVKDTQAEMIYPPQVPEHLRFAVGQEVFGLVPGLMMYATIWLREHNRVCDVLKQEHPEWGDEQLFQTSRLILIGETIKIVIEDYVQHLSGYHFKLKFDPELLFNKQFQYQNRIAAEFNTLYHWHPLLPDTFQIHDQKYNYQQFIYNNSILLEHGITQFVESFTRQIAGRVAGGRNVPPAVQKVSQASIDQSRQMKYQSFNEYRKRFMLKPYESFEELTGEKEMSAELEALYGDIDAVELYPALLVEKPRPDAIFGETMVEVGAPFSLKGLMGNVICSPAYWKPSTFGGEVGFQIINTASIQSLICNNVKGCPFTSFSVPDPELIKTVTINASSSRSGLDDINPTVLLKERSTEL
Method in brief: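 Human monocytes resuspended in HBSS and pretreated with increasing compound concentrations before LPS challenge. PGE2 quantified by LC−MS/MS using PGE2-d4 isotope-dilution internal standard.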

[3] = Competitive inhibition of hexa-His-tagged human soluble epoxide hydrolase N-terminal phosphatase domain expressed in Escherichia coli BL21(DE3) pre-incubated for 30 mins before DiFMUP substrate addition by fluorescence based assay
Rattus norvegicus [4] = assay: Inhibition of sEH-H in Sprague-Dawley rat assessed as effect on ratio of 19,20-EpDPA […] in plasma at 30 mg/kg, po after 8 hrs by LC-MS/MS analysis; assay type: functional, organism-based
Method in brief: (§1)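 Male Sprague-Dawley rats given a single oral dose of 30 mg/kg or vehicle (n = 3 per group). Plasma collected 8 h later. Epoxy fatty acid/diol ratios and LPA/corresponding MAG ratios quantified by LC−MS/MS.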

[5] = molecular target: T1, Bifunctional epoxide hydrolase 2; assay: Competitive inhibition of full length human soluble epoxide hydrolase pre-incubated for 30 mins before DiFMUP substrate addition by fluorescence based assay
Rattus norvegicus [6] = assay: Inhibition of sEH-H in Sprague-Dawley rat assessed as effect on ratio of 14,15-EET to 14,15-DHET in plasma at 30 mg/kg, po after 8 hrs by LC-MS/MS analysis; assay type: functional, organism-based; method in brief: as §1
[7] = Binding affinity to hexa-His-tagged human soluble epoxide hydrolase N-terminal phosphatase domain expressed in Escherichia coli BL21(DE3) by ITC assay
Method in brief: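 Inverse-mode ITC with 185 μM freshly prepared sEH-P in the syringe and inhibitor in the cell. Both in 50 mM acetate, 10 mM MgCl2, 5% glycerol, pH 5.75 with 2% DMSO. Run at 25 °C, 350 rpm stirring, 20−25 injections of 8−10 μL, 200 s spacing. Inhibitor concentration chosen to optimize curve shape. Heats fitted to a single-site model.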

Rattus norvegicus [8] = assay: Inhibition of sEH-P in Sprague-Dawley rat assessed as effect on ratio of sn1-18:2 LPA to corresponding monoacylglycerol species in plasma at 30 mg/kg, po after 8 hrs by LC-MS/MS analysis; assay type: functional, organism-based; method in brief: as §1
[9] = molecular target: Prostaglandin G/H synthase 1 (Homo sapiens, UniProt P23219); assay: Inhibition of COX1 in A23187-stimulated human platelets assessed as reduction in TXA2 production
Chain of Prostaglandin G/H synthase 1 (P23219 whole entry): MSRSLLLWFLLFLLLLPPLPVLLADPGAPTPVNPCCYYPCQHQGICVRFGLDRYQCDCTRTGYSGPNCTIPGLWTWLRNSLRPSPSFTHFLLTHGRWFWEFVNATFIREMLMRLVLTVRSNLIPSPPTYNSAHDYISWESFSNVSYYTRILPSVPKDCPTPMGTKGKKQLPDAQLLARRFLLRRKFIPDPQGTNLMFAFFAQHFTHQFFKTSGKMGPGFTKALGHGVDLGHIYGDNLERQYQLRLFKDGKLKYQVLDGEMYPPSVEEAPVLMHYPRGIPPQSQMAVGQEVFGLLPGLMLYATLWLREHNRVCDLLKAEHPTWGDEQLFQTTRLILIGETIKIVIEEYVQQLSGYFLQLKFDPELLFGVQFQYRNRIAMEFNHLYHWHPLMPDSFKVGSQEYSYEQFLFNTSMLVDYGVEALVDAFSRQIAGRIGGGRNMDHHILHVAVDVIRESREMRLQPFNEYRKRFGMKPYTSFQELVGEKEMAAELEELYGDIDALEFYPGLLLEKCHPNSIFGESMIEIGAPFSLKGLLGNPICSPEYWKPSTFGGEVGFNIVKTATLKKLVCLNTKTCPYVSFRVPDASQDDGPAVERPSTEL
Method in brief: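 Washed human platelets preincubated with increasing compound concentrations, then challenged with calcium ionophore A23187. TXB2 (stable TXA2 metabolite) in supernatant quantified by LC−MS/MS with TXB2-d4 internal standard.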

Rattus norvegicus [10] = assay: Inhibition of sEH-P in Sprague-Dawley rat assessed as effect on ratio of sn1-18:1 LPA to corresponding monoacylglycerol species in plasma at 30 mg/kg, po after 8 hrs by LC-MS/MS analysis; assay type: functional, organism-based; method in brief: as §1

Row | IC50 [1] | IC50 [2] | Ki [5] | ΔTm (Homo sapiens) | IC50 [9] | SMILES | Ki [3] | inhibition (Rattus norvegicus [4]) | inhibition (Rattus norvegicus [6]) | Kd [7] | inhibition (Rattus norvegicus [8]) | inhibition (Rattus norvegicus [10])
1 | > 300000 nM | 110 nM | – | – | – | O=C(O)CCc1nc(-c2ccccc2)c(-c2ccccc2)o1 [OXAPROZIN] | – | – | – | – | – | –
2 | – | 420 nM | 4800 nM | 6.6 °C | 1200 nM | O=C(O)CCCc1nc(-c2ccc(Cl)c(Cl)c2)c(-c2ccccc2)o1 | 50 nM | inactive | inactive | 300 nM | Active | Active
